# PAD4 inh = blocks human protein arginine deiminase 4; Q9UM07; recombinant PAD4, RCA probe fluorescence polarization; inhibition, % at 6.36 µM; 330,000 tested, 0.41% active;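 active = percent inhibition above a cutoff equal to the mean of all tested compounds plus 3 SD, cut at about 15% in these data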
# Target sequence (Q9UM07 whole entry, looked up): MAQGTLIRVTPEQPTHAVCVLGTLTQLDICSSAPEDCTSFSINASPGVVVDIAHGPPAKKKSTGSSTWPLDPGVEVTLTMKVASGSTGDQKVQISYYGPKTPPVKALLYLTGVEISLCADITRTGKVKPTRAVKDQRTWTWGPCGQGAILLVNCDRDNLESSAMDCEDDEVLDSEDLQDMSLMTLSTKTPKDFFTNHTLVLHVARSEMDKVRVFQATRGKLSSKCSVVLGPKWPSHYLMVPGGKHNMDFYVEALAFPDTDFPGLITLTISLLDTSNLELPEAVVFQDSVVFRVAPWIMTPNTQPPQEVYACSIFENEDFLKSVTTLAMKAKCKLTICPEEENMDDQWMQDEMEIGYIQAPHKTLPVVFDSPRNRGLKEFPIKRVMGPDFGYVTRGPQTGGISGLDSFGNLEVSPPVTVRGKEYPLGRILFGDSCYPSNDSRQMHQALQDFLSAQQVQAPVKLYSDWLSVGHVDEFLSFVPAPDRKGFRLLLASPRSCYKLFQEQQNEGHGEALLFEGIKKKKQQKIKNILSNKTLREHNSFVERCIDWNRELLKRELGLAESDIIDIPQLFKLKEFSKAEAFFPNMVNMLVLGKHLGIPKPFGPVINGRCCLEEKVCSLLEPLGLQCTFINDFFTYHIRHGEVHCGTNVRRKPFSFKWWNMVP
# TDP2 absorb = TDP2 (human) inhibition, absorbance primary screen. O95551. recombinant TDP2, T5PNP hydrolysis, p-nitrophenol absorbance 415 nm. inhibition, % at 12.8 µM. 370,000 tested, 0.34% active. AID 720702;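 active = inhibition above the mean of all tested compounds plus 3 SD, set per campaign, cut at about 25% in these data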
#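 Evaluation: % inhibition relative to enzyme-containing and enzyme-free wells. Material: recombinant human TDP2. Benchmarks: enzyme-free and DMSO wells. Timing: enzyme reaction with compound for 2 h at 37 °C. Compound dosing: 12.8 µM only. Measured by: p-Nitrophenol epi absorbance. Reagent: T5PNP substrate at 5 mM, a TopII-DNA adduct mimic. Replication: single well per compound.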
# GSTO1 counter = counter-screen for RBBP9 inhibitors: inhibitors of human GSTO1 | P78417 | recombinant GSTO1, activity-based probe fluorescence polarization | inhibition, % at 5.96 µM | 300,000 tested, 1.1% active | AID 1974;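 active = inhibition above the campaign mean inhibition plus 3 SD, cut at about 35% in these data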
# CTSL1 counter = cathepsin L1 inhibition, PFM18AAP counter-screen. 300,000 tested, 0.49% active. inhibition, % at 5.96 µM. recombinant F. hepatica cathepsin L1, Z-Leu-Arg-MCA fluorescence;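 active = inhibition above the mean of all tested compounds plus 3 SD, set per screening campaign, cut at about 17% in these data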
# UCH37 DUB inh = blocks the human deubiquitinase UCH37; Q9Y5K5; purified proteasome/UCH37, Ub-AMC cleavage fluorescence; inhibition, % (test concentration not listed); 330,000 tested, 0.33% active; AID 588478;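 active = mean inhibition over replicate wells above about 20%, limit read from the data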
#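 System: Proteasome-associated human UCH37 deubiquitinase; Input: 0.15 nM proteasome in added enzyme buffer; Also added: Ub-AMC substrate from 1 µM stock; Incubation: 30 min compound-proteasome preincubation then 25 min substrate reaction, room temperature; Detection: fluorescence, ex 355 nm, em 460 nm; Read-out: % inhibition of Ub-AMC cleavage fluorescence; Benchmarks: no-proteasome and no-compound wells.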
# HKDC1 inhibitor = blocks human hexokinase HKDC1 activity; AID 493160; inhibition, % at 20 µM; recombinant HKDC1, G6PDH/diaphorase resazurin coupled fluorescence; 340,000 tested, 0.16% active; Q2TB90;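 active = inhibition above about 35% when tested at 20 µM, limit read from the data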
#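 Material – in-house recombinant HK5 (HKDC1) enzyme · Quantity – HKDC1 at 5 µg/mL · Buffer or medium – pH 8.0 Tris buffer with 10 mM MgCl2 · Reagent – glucose with 1 mM ATP · Dosing – single 20 µM dose · Times – reaction time 90 min, room temperature, protected from light · Technique – resorufin fluorescence at 613 nm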
# UCH37 confirm = reconfirmed inhibitor of human deubiquitinase UCH37; inhibition, % at 20 µM; 480 tested, 27% active; Proteasome-bound UCH37, Ub-AMC cleavage fluorescence; AID 624100; shares compounds with UCH37 DUB inh;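 active = average inhibition over replicates above about 50%, so the earlier screening hit is confirmed, limit read from the data; inactive = the rest, counted as false positives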;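 note: based on cleavage rate fitted by regression over a 30 min kinetic read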
# Numbers stand for hits; – = inactive; · = not tested or not shown. Sampled rows, rich in hits. Any-hit rate of the full collection: about 1.6%.
SMILES,PAD4 inh,TDP2 absorb,GSTO1 counter,CTSL1 counter,UCH37 DUB inh,HKDC1 inhibitor,UCH37 confirm
CCn1c(SCC(=O)OC)nc2cc(S(=O)(=O)N3CCOCC3)ccc21,–,–,–,–,–,–,·
COC(=O)c1c(NC(=O)C(=O)NCCCN2CCOCC2)sc2c1CC(C)(C)OC2,–,–,–,–,–,–,·
CC(C)NC(=O)/C(C#N)=C/c1ccc(N(C)C)o1,–,–,–,–,32.4,–,–
O=C1C=C(Nc2ccccc2)c2ccccc2C1=O,·,–,·,·,65.0,–,–
O=C(O)CC1S/C(=N/N=Cc2ccc(-c3ccccc3[N+](=O)[O-])o2)NC1=O (centres undefined),·,·,·,·,26.2,·,–
N#C/C(=C\c1ccc(O)c(O)c1)C(=O)c1ccc(O)c(O)c1,–,–,–,–,–,–,·
C=CC[C@@H]1C=C[C@H](ON=C[C@@H](NS(=O)(=O)c2ccc(C)cc2)[C@H](C)/C=C/CC(=O)OC)[C@@H](CO)O1,·,·,·,·,–,·,·
CCOc1ccc(C(=O)NN=Cc2cccc3cccnc23)cc1,·,·,·,·,–,·,·
COc1ccc(C)cc1S(=O)(=O)N1CCC(C(=O)NCCC2=CCCCC2)CC1,–,–,–,–,32.4,–,–
O=C(C(=O)N1CCCCCC1)c1c[nH]c2ccccc12,·,–,·,·,–,–,·
COc1cc(NCCCCCCN)c2ncccc2c1OC,·,52.0,·,·,69.2,–,69.9
CC(=O)N1CCCc2cc(S(=O)(=O)NCCC3=CCCCC3)ccc21,–,–,–,–,54.5,–,76.1
CC(=O)N(N=C1Sc2ccccc2C1=O)c1cccc(C)c1,·,·,·,·,80.9,·,72.0
O=C(NCCN1CCOCC1)/C(=C/c1ccccc1)NC(=O)c1ccccc1,–,–,–,–,–,–,·
COc1ccc(C=NNS(=O)(=O)c2ccccc2)cc1OS(=O)(=O)c1ccc(C)cc1,·,·,·,·,–,·,·
CC(NC(=O)COC(=O)c1ccc([N+](=O)[O-])o1)c1ccccc1 (centres undefined),–,–,·,·,25.9,–,–
Cc1ccc(SC(c2ccccc2)C(Cn2cncn2)C(=O)c2ccccc2)cc1 (centres undefined),–,–,–,–,42.3,–,–
COC(=O)CCC(=O)OC1(C)C(=O)C2=CN(CCc3c[nH]c4ccccc34)C(c3ccc(OC)cc3)=CC2=C(Br)C1=O (centres undefined),–,·,–,–,·,–,·
COc1ccc(C)cc1S(=O)(=O)NCCC1=CCCCC1,–,–,–,–,58.3,–,–
Cc1oc(-c2cccc(Cl)c2)nc1CS(=O)(=O)CC(=O)NCCN1CCOCC1,–,–,–,–,–,–,·
Cc1nn(-c2ccccc2)c(C)c1C=NNC(=O)CSc1nc2ccccc2c(=O)n1-c1ccccc1,·,·,·,·,–,·,·
NC(=S)N/N=C\c1ccccc1OCc1ccccc1,–,–,–,–,·,–,·
COc1ccccc1NC(=O)COc1ccccc1C(=O)c1cnn(-c2ccccc2)c1,–,–,–,–,37.0,–,–
COc1ccc(C(=O)c2ccccc2)c2c(O)ccc(C(=O)c3ccccc3)c12,–,–,–,–,40.7,–,–
COc1cccc(N=CC2=C(O)CC(C)(C)CC2=O)c1,–,–,–,–,·,–,·
SMILES,PAD4 inh,TDP2 absorb,GSTO1 counter,CTSL1 counter,UCH37 DUB inh,HKDC1 inhibitor,UCH37 confirm
CCOc1ccc(CNC(=S)NN=Cc2ccncc2)cc1,·,·,·,·,43.8,·,–
CCc1nnc(NS(=O)(=O)c2ccc(Nc3ccc([N+](=O)[O-])c4nonc34)cc2)s1,–,–,–,–,34.6,–,–
COc1ccc(OC)c(C2/C(=C(/O)c3cnn(-c4ccccc4)c3C)C(=O)C(=O)N2CCN(C)C)c1 (centres undefined),–,–,–,–,34.6,–,–
c1ccc(CN=C2NN=C(c3ccccc3)CS2)cc1,–,–,–,–,–,–,·
NS(=O)(=O)c1ccc(Nc2ccc([N+](=O)[O-])c3nonc23)cc1,–,–,36.7,–,26.1,–,–
COC/C=C/C1=CC2=CC(=O)C(C)(OC(=O)c3cnc4ccccc4n3)C(=O)C2=CN1C1CC1 (centres undefined),–,–,–,–,47.3,–,–
Cc1cc(NC(=O)c2cccc(Cl)c2)n[nH]1,–,–,–,–,35.1,–,–
Cc1ncc(CO)c(C=NNC(=S)Nc2ccc(C(C)C)cc2)c1O,·,·,·,·,–,·,·

# Screens (PubChem BioAssay)
